# T cruzi growth-1 – blocks T. cruzi growth in NIH3T3 culture; T. cruzi beta-gal in NIH3T3, GalScreen luminescence, 90 h; inhibition, % at 8.34 µM; 5.9% of 77,000 active; AID 624255;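 active means mean inhibition above about 93%, with at least 55% of replicates each passing it, limit read from the data, passing the limit was not always enough; inconclusive means only one of those two conditions holds; inactive means neither condition holds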
# Pf Dd2 inh – inhibitors of Plasmodium falciparum Dd2 growth; P. falciparum Dd2 growth, SYBR Green, 72 h; hits give low values; activity change, % at 10 µM; 2.3% of 94,000 active; in the data active means activity change below about -80%; inconclusive means no clear call, values can overlap the other calls
# IDH1 mut inh – IDH1 R132H (human) inhibition; O75874; IDH1 R132H reductase, diaphorase/resazurin fluorescence, 60 min; inhibition, % at 10 µM; 0.18% of 70,000 active; AID 624101; in the data active means inhibition above about 34%; inconclusive means no clear call, values can overlap the other calls; inactive means below about 11%;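 further: 0% = DMSO and 100% = no enzyme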
# Target sequence (O75874 whole entry R132H): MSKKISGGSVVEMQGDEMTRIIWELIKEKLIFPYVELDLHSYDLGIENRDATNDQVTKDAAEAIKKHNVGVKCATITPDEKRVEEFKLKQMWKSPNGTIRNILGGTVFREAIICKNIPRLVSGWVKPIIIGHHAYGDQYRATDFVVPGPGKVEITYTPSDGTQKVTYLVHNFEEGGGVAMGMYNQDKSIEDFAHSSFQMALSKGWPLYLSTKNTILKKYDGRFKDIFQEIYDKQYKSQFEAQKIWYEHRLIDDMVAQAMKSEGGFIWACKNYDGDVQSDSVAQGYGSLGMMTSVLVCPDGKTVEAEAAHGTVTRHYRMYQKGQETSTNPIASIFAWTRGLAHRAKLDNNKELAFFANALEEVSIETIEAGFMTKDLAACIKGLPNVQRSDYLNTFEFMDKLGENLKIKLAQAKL
# KDM4C inh – blocks human GASC-1 (KDM4C) demethylase activity. GST-KDM4C 2-372, H3K9me3 peptide, LANCE TR-FRET. inhibition, % at 12.5 µM. 0.15% of 96,000 active. AID 720574;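 active means mean replicate inhibition above about 25%, with at least 55% of replicates also reaching it, limit read from the data, passing the limit was not always enough; inconclusive means only one of those two conditions met; inactive means neither condition met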
#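 material = GST-tagged GASC-1 (JMJD2C) catalytic fragment, aa 2-372 | amount = enzyme final amount 10 nM | medium = HEPES buffer, pH 7.5, plus ascorbate | also added = H3K9me3 peptide substrate, Fe(II), 2-oxoglutarate | dosing = single dose | times = 30 min demethylation and 1 h detection at room temperature | detection = LANCE TR-FRET | read-out basis = Fall in 671/618 emission ratio as inhibition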
# T cruzi growth-2 – Trypanosoma cruzi proliferation inhibition | 72% of 5,600 active | shares compounds with T cruzi growth-1 | T. cruzi beta-gal in NIH3T3, GalScreen luminescence, 90 h | inhibition, % at 8.35 µM;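 active means mean replicate inhibition above about 95% and at least 55% of replicates individually reaching it, limit read from the data; inconclusive means only one of the two criteria is met; inactive means neither criterion is met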
# T cruzi growth-3 – inhibitors of T. cruzi proliferation | shares compounds with T cruzi growth-1 | T. cruzi beta-gal in NIH3T3, GalScreen luminescence, 90 h | inhibition, % at 2.09 µM | 21% of 5,600 active;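 active means mean inhibition above about 95%, with at least 55% of replicates also reaching it, limit read from the data; inconclusive means meets just one of the two conditions; inactive means meets neither condition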;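 further: plate controls were neutral control median for no effect and positive control median for full effect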
# 3T3 cytotox – cytotoxicity in mouse NIH/3T3 fibroblasts. shares compounds with T cruzi growth-1. cytotoxicity (signal decrease), % at 8.35 µM. 14% of 5,600 active. NIH/3T3 viability, CellTiter-Glo ATP luminescence, 90 h;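 active means mean signal decrease across replicates above about 35% based on untreated-well scatter, with enough replicates individually passing, limit read from the data; inconclusive means no rule stated though some were filed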;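 further: 0% = median of neutral control wells and 100% = median of positive control wells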
# 3T3 cytotox 2 – cytotoxicity in mouse NIH/3T3 fibroblasts; shares compounds with T cruzi growth-1; NIH/3T3 viability, CellTiter-Glo ATP luminescence, 90 h; inhibition, % at 24.9 µM; 56% of 5,600 active; AID 651744;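 active means mean loss of cell viability signal at or above a set limit, and enough replicates individually reaching it; inconclusive means meets only the mean limit or only the replicate share; inactive means meets neither condition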;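 further: 0% = median of neutral control wells and 100% = median of positive control wells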
# An asterisk follows results filed as active; ? = inconclusive; / = not tested or not shown; + = active, no number. This is a sample that favours compounds with a hit; in the whole collection about 5.8% have one here.
SMILES,T cruzi growth-1,Pf Dd2 inh,IDH1 mut inh,KDM4C inh,T cruzi growth-2,T cruzi growth-3,3T3 cytotox,3T3 cytotox 2
C[C@@H]1CN([C@@H](C)CO)C(=O)Cc2cc(NC(=O)CCCCCC(=O)Nc3ccccc3N)ccc2O[C@H]1CN(C)S(=O)(=O)c1ccc(Cl)cc1,-6.3,-63.5,-5.0,-1.1,/,/,/,/
C[C@@H]1CCCCO[C@H](CN(C)C(=O)Nc2cccc3ccccc23)[C@@H](C)CN([C@@H](C)CO)C(=O)c2cc(NC(=O)Nc3ccc(C(F)(F)F)cc3)ccc2O1,77.0,-80.7*,1.2,-1.9,/,/,/,/
CC(C)CC#Cc1ccc2c(c1)O[C@H](CN(C)C(=O)Nc1ccccc1F)[C@@H](C)CN([C@H](C)CO)S2(=O)=O,91.7*,-48.7,-0.2,1.6,107.4*,38.6,10.7,67.8*
C[C@H](CO)N1C[C@H](C)[C@H](CN(C)C(=O)Nc2ccc(C(F)(F)F)cc2)OCCCC[C@H](C)Oc2ccc(NC(=O)c3ccccc3)cc2C1=O,?,-82.5*,/,-1.2,105.8*,108.6*,5.7,19.4
COCC#Cc1ccc([C@H]2[C@@H](CO)N3CCCCN(Cc4cncnc4)C[C@H]23)cc1,108.8*,28.0,/,0.4,111.6*,56.0,17.3,15.2
Cc1ccc(N(Cc2ccc(C(=O)Nc3cc([N+](=O)[O-])ccc3C)cc2)S(C)(=O)=O)cc1C,/,/,0.2,/,/,/,/,/
COC(=O)c1c(NC(=O)CC2Nc3cccc4cccc(c34)NC2=O)sc2c1CCCC2 (configuration not stated),/,/,0.5,/,/,/,/,/
COc1ccc(S(=O)(=O)Nc2ccc3c(c2)CC(=O)N([C@H](C)CO)C[C@@H](C)[C@H](CN(C)Cc2ccc4c(c2)OCO4)O3)cc1,109.2*,14.2,0.0,14.4,107.8*,53.2,1.3,8.2
C[C@H]1CN([C@@H](C)CO)C(=O)c2cc(/C=C/c3ccccc3)cnc2O[C@@H]1CN(C)C(=O)Nc1ccccc1F,125.7*,-71.5,-1.5,-1.6,108.3*,106.6*,-2.0,13.7
O=C(CSc1n[nH]c(-c2ccncc2)n1)Nc1ccc(Cl)cc1Cl,/,/,0.4,/,/,/,/,/
COc1ccccc1NC(=O)N1CCCCN2[C@H](C1)[C@H](c1ccc(C#CC3CC3)cc1)[C@@H]2CO,100.2*,-79.7,/,/,105.2*,56.0,21.0,30.2*
COc1ccc(S(=O)(=O)N(C)C[C@@H]2Oc3ccc(NS(=O)(=O)c4ccc(F)cc4)cc3CC(=O)N([C@@H](C)CO)C[C@@H]2C)cc1,3.7,-33.9,-0.7,0.9,/,/,/,/
CCC(=O)N1CC2(C1)CN(S(=O)(=O)c1ccccc1)[C@H](CO)c1[nH]c3cc(OC)ccc3c12,/,-16.9,/,3.0,/,/,/,/
C[C@@H]1CCCCO[C@H](CN(C)Cc2ccc(C(F)(F)F)cc2)[C@H](C)CN([C@@H](C)CO)C(=O)c2cc(NC(=O)Nc3ccc(F)cc3)ccc2O1,99.7*,-79.6,/,-0.3,?,116.9*,17.6,29.7*
C/C=C/c1ccc([C@H]2[C@H](CO)N3CCCCN(S(=O)(=O)c4cccc(C)c4)C[C@@H]23)cc1,117.8*,-9.6,/,0.2,107.0*,75.2,26.9,104.5*
C[C@H](CO)N1C[C@H](C)[C@H](CN(C)C(=O)Nc2cccc(F)c2)Oc2cc(/C=C/c3ccccc3)ccc2S1(=O)=O,123.6*,-75.6,1.8,-1.4,104.8*,111.4*,39.3*,36.8*
CC(C)NC(=O)Nc1ccc2c(c1)CC(=O)N([C@@H](C)CO)C[C@@H](C)[C@H](CN(C)Cc1ccc(Oc3ccccc3)cc1)O2,101.4*,?,-0.4,3.0,107.4*,41.7,30.0,103.7*
Cc1ccc(-c2ccc3c(c2)O[C@H](CN(C)C(=O)C2CCCCC2)[C@@H](C)CN([C@@H](C)CO)S3(=O)=O)cc1,123.3*,-40.7,/,-1.7,102.3*,100.4*,2.5,104.3*
COc1cccc(-c2ccc([C@@H]3[C@H](CO)N4CCCCN(CC5CCOCC5)C[C@@H]34)cc2)c1,49.7,-50.5,/,/,/,/,/,/
C[C@H]1CN([C@@H](C)CO)S(=O)(=O)c2ccc(C#CC3CC3)cc2O[C@@H]1CN(C)Cc1ccccc1,111.3*,-43.3,0.1,-2.6,99.7*,92.5,-12.1,104.5*
CN(C)CC(=O)N1[C@@H]2c3ccc(-c4ccccc4)c(=O)n3C[C@@H]2[C@@H](CO)[C@@H]1C(=O)NC1CCC1,+,/,/,0.0,-3.8,25.4,2.0,-5.8
Cc1ccccc1-c1ccc([C@H]2[C@@H](CO)N3CCCCN(C(=O)Nc4ccccc4)C[C@H]23)cc1,34.5,-20.4,/,-2.3,/,/,/,/
CSc1ccccc1-n1nnnc1SCCSc1ccccc1-n1nnnc1SC,/,/,0.1,/,/,/,/,/
N#C[C@H]1[C@H](c2ccc(C3=CCCC3)cc2)[C@H](CO)N1C(=O)C1CCC1,?,15.7,/,0.9,96.3*,23.8,-6.4,17.9
Cc1noc(C)c1S(=O)(=O)Nc1ccc2c(c1)C(=O)N([C@H](C)CO)C[C@H](C)[C@H](CN(C)Cc1ccc(C(=O)O)cc1)OCCCC[C@H](C)O2,31.6,1.0,/,1.0,/,/,/,/
Cc1noc(C)c1S(=O)(=O)Nc1ccc2c(c1)C(=O)N([C@@H](C)CO)C[C@@H](C)[C@@H](CN(C)C(=O)Nc1ccc(C(F)(F)F)cc1)OCCCC[C@@H](C)O2,?,-60.4,/,-0.4,95.5*,101.8*,11.8,?
O=C(COc1ccc(CO)cc1)Nc1ccccc1,/,/,-0.1,/,/,/,/,/
CCOc1ccc(C(Nc2cccc(C)n2)c2ccc3ccc(C)nc3c2O)cc1 (configuration not stated),/,/,-0.2,/,/,/,/,/
C[C@@H]1CN([C@H](C)CO)S(=O)(=O)c2ccc(C#Cc3ccc(F)cc3)cc2O[C@@H]1CN(C)S(=O)(=O)c1ccc(F)cc1,?,-63.3,-0.2,0.9,?,111.9*,12.2,70.7*
N#Cc1cccc(-c2ccc3c(c2)[C@@H]2[C@@H](CCN2C(=O)c2ccc4c(c2)OCO4)[C@H](CO)N3)c1,?,-16.9,/,0.6,97.2*,72.8,29.8,48.0*

# High-throughput results as filed in PubChem BioAssay.
